CSN inh – blocks human CSN-mediated cullin deneddylation; Purified CSN, SCF-Nedd8-OG deneddylation, fluorescence polarization; inhibition, % at 12.5 µM; Q92905; 360,000 compounds, 0.38% hits;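 active = pattern-corrected inhibition above about 35%, with an unprinted fluorescence ratio check between 0.5 and 1.5, limit read from the data, passing the limit was not always enough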;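 note: 0% = enzyme with substrate and 100% = substrate without enzyme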
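Assay system: HEK293T-derived human Csn5 enzyme; quantity: 0.24 nM enzyme; medium: Tris/NaCl/DTT buffer, pH 7.5; also added: substrate SCFSkp2-Nedd8OG, 10 nM; doses: 12.5 µM compound; schedule: 90 min reaction at room temperature; signal: FP; read-out: % inhibition of substrate cleavage by Csn5; benchmarks: substrate-only high control, full reaction low control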
IDE cell activ – boosts human insulin-degrading enzyme activity in HEK cells. 340,000 compounds, 0.073% hits. FAbeta-B cleavage, fluorescence polarization; 0% vehicle, 100% cell-free pure enzyme wells. activation, % at 5.96 µM. AID 493087. P14735;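 active = activation above the mean of all tested compounds plus 3 SD, set per screening campaign, cut at about 17% in these data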
IDE inh – inhibitors of human insulin-degrading enzyme in cells; P14735; HEK cells, FAbetaB cleavage, fluorescence polarization; inhibition, % at 5.59 µM; 320,000 compounds, 0.41% hits;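 active = percent inhibition above the average of all tested compounds plus 3 SD, set per screening campaign, cut at about 16% in these data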;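 note: IDE supplied by intact live HEK cells; FP after avidin binding of uncleaved biotin substrate so inhibition keeps polarization high; 0% = DMSO wells and 100% = 60 µM reference IDE inhibitor Ii1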
Rpn11 block – inhibitors of human proteasome Rpn11; O00487; human 26S proteasome, Ub4-pepOG fluorescence polarization; 20S core pre-blocked with epoxomicin; inhibition, % at 20 µM; 360,000 compounds, 0.59% hits; AID 588493;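 active = inhibition at 20 µM, scaled to each plate's controls, above about 33%, limit read from the data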
TPT1 inh – blocks Candida albicans tRNA 2'-phosphotransferase; recombinant caTPT1, FP RNA substrate dephosphorylation; inhibition, % at 5 µM; 300,000 compounds, 0.81% hits;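 active = inhibition above the mean of all tested compounds plus 3 SD, set per screening campaign, cut at about 24% in these data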;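 note: plate controls were DMSO alone for no effect and ferristatin control at 100 nM for full effect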
HNF4A DNA FP – change in binding of human HNF4 alpha to DNA | P41235 | HNF4a-FITC DNA binding, fluorescence polarization, 1 h | activity change, % at 10 µM | 360,000 compounds, 0.3% hits | AID 1224865; in the data active = activity change above about 30%, passing the limit was not always enough
Target sequence (P41235 whole entry, looked up): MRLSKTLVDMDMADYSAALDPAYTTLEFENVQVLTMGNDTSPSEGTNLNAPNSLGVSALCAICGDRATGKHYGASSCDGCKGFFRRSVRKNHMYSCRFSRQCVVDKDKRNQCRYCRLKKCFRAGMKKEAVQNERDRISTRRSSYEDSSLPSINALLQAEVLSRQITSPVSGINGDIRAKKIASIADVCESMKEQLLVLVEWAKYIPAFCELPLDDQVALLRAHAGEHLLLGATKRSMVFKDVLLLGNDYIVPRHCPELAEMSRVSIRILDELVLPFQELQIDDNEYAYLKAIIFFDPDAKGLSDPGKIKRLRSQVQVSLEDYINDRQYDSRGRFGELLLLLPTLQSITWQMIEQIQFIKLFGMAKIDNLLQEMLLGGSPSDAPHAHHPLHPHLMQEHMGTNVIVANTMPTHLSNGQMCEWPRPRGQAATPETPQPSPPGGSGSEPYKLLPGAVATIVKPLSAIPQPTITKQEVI
* hit, by the source's call; nt = no result given; + = active, no number. Hits are enriched below; roughly 1.7% of the tested compounds scored in any of these assays.

SMILES | CSN inh | IDE cell activ | IDE inh | Rpn11 block | TPT1 inh | HNF4A DNA FP
Cc1ccc(-c2cc3nc(C)cc(C)n3n2)cc1 | -12 | 3 | -1 | 4 | -2 | -3
Cc1ccn2c(C(=O)N/N=C/c3ccc(CNC(=O)C(=O)Nc4ccc(C)c(C)c4)o3)c(C)nc2c1 | nt | nt | 5 | nt | 1 | nt
OC(CNCCC1C=Nc2ccccc21)Cn1c2ccc(Cl)cc2c2cc(Cl)ccc21 (stereo not given) | 0 | 19* | -7 | 0 | 0 | 3
CCN1C(=O)/C(=C/c2ccc(C)s2)NC1=S | 6 | -3 | -2 | 5 | 7 | 2
COCCN(C(=O)c1snc(C(N)=O)c1N)C(C(=O)NC1CCCCC1)c1ccc(OC)c(OC)c1 (stereo not given) | 2 | 2 | 3 | 3 | -1 | 1
Cn1ccc(C(=O)Nc2cccnc2Cl)n1 | -4 | 6 | nt | -6 | nt | 5
Cc1[nH]c(=O)[nH]c1C(=O)CCCCC(=O)O | -6 | 39* | -17 | -5 | -3 | 4
O=C(NCc1ccco1)c1cccc2c1C(=O)c1ccc(/C=C/c3ccccc3)cc1S2(=O)=O | 55* | -6 | 8 | 16 | nt | -18
C#CCN1C(=O)S/C(=C\c2cc3c(cc2OC)OCO3)C1=O | 50* | 6 | 1 | nt | 9 | 56
O=C(/C=C/c1cc[n+](CC(=O)c2ccc3cccc4c3c2CC4)cc1)c1ccc2cccc3c2c1CC3 | 113* | 2 | 6 | 119* | 49* | 178
CC(C)n1c(O)c(N=NC(=O)CNC(=O)Cc2ccc(Cl)cc2)c2ccccc21 | 4 | 6 | -5 | 4 | 1 | 0
Cc1ccc(NC(=O)CN2C(=O)N/C(=C/c3ccccc3OCc3cccc(C(=O)O)c3)C2=O)cc1 | 72* | 4 | 7 | 4 | 1 | 0
C=CCS/C(N)=N\N=C\c1cc(Br)cc([N+](=O)[O-])c1O | -5 | 3 | 1 | 7 | 0 | 1
O=C(COc1ccccc1)NN1C(=O)CSC1=S | 8 | -5 | 6 | 3 | 3 | -1
Cc1ccc(OCc2cc(C(=O)N3CCCC(O)C3)no2)cn1 (stereo not given) | 4 | 0 | -1 | -4 | 0 | -3
O=C(C[n+]1ccc(CCSc2ccc(F)cc2)cc1)c1ccccc1 | 105* | 5 | -4 | 82* | 15 | 128
FC(F)(F)c1cc(CCN2C(=S)NC[C@@H]2CC2CCCCC2)cc(C(F)(F)F)c1 | 2 | 3 | -5 | 15 | 0 | 1
CC(=O)c1cccc(NC(=O)c2ccc(C)o2)c1 | 6 | -2 | -5 | -3 | -1 | 1
COc1cc(C(C)=O)ccc1OCC(O)CN1CCN(c2c(C)cccc2C)CC1 (stereo not given) | -3 | 6 | -5 | -3 | 6 | 45*
O=S(=O)(Nc1nc(-c2ccco2)c(-c2ccco2)s1)c1ccc(F)cc1F | 39* | nt | nt | 6 | nt | -9
Cc1ccc(Cn2ncc3c(N4CCN(C)CC4)ncnc32)cc1 | -3 | -1 | -1 | 2 | 1 | 5
Fc1ccc2nc(N3CCCC3)sc2c1 | -6 | -2 | 4 | 0 | -1 | 34*
Cc1ccc(-c2nc3ncccn3c2Nc2ccc3c(c2)OCCO3)o1 | -2 | 1 | -2 | 2 | -2 | 38*
C=CCn1c(O)c(N=NC(=O)OCC)c2ccccc21 | -3 | -1 | 0 | -3 | -2 | 3
Cc1cc(/C=C(\C#N)C(=O)N2CCOCC2)c(C)n1C1CCCC1 | 110* | 5 | 2 | 5 | -1 | 7
SMILES | CSN inh | IDE cell activ | IDE inh | Rpn11 block | TPT1 inh | HNF4A DNA FP
COc1ccc(N=Nc2[nH]c3ccc(C)cc3c2O)cc1 | 2 | 3 | 4 | 3 | 0 | -1
Cc1ccnc(NC2(C(F)(F)F)N=C(c3ccccc3)NC2=O)c1 (stereo not given) | -2 | -1 | 4 | 1 | -2 | -5
Cc1ccc(C(C)C)cc1S(=O)(=O)NC1CC(C)(C)NC(C)(C)C1 | -2 | -3 | -4 | 3 | -4 | 0
COc1ccc(S(=O)(=O)N(C(C)=O)c2ccc3oc(=O)sc3c2)cc1 | -1 | -19 | 25* | -4 | 1 | 1
O=C(O)c1ccc(N/N=C/c2ccc(-c3cccc(Cl)c3)o2)cc1 | 7 | 1 | 6 | 10 | 3 | 1
Cc1ccc(N(C(=O)Nc2ccccc2)C2=NCC(C)S2)cc1 (stereo not given) | 0 | 4 | 0 | -1 | -1 | 33*
CCc1nnc(NC(=O)CN2CCN(Cc3ccccc3Cl)CC2)s1 | 1 | 2 | 0 | 2 | 0 | 0
O=C(Oc1ccccc1)c1ccc(-n2cnnn2)cc1 | 0 | 1 | -3 | -2 | 5 | 1
CC(C)c1nnc(NC(=O)Cc2cccs2)s1 | 2 | 0 | -4 | -3 | -1 | 2
COc1cccc(NC(=O)CCC(=O)Nc2cccc(OC)c2)c1 | 0 | -2 | 4 | -6 | -4 | 5
COc1ccc(C2=NN(c3ccccc3)C(=O)/C2=C\c2ccc(O)c(OC)c2)cc1 | 0 | -2 | 0 | 9 | 7 | 6
COc1c(C(=O)Nc2ccc3[nH]c(=O)[nH]c3c2)cc2ccccc2c1Br | -4 | 20* | -3 | -8 | -1 | -2
Cc1cccc(C)c1NC(=O)C(c1ccccc1F)n1c(=O)c(-c2ccco2)nc2ccccc21 (stereo not given) | 23 | nt | nt | nt | nt | 45*
O=C1CCN2C=Nc3cccc4ccc1c2c34 | -73 | 41* | -21 | -173 | -141 | -81
CCCC(NC(=O)Cc1c(C)c2cc3c(C)c(C)oc3c(C)c2oc1=O)C(=O)N[C@@H](Cc1ccccc1)C(=O)O (stereo not given in full) | 33 | 5 | -4 | 76* | 1 | -20
O=C(COc1ccc(Cl)cc1)NCCNC(=O)c1ccccn1 | 1 | 2 | 1 | 6 | -3 | 55*
Cc1ccc2sc(C)[n+](CCCS(=O)(=O)[O-])c2c1 | -2 | 3 | 0 | -8 | -2 | -4
S=c1[nH]nc(-c2ccc3ccccc3n2)o1 | 113* | 1 | 3 | -4 | 3 | 1

Screening data from PubChem.
